Drawing on ChEMBL document CHEMBL4342526, “Exploration of the Structural Space in 4(3H)-Quinazolinone Antibacterials” (J Med Chem, 2020), this text covers MIC for 35 compounds.

Structures are written as SMILES. Converted amounts (≈) assume the structure as drawn. Bounds are passed on as bounds.

Usually MIC stands for the lowest concentration found to suppress growth. A high value points to a less susceptible organism.

In this assay the test system is Staphylococcus aureus. In words: Antibacterial activity against Staphylococcus aureus ATCC 29213 measured after 16 to 20 hrs by microdilution method. The assay is classed as functional. The method, boiled down:
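CLSI broth microdilution: two-fold serial dilutions in triplicate in cation-adjusted Mueller–Hinton broth with 2% NaCl, inoculum 5 × 10^5 CFU/mL, incubated at 37 °C for 16–20 h. MIC is the lowest concentration preventing visible growth.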
For orientation: In broth dilution the organism is exposed to a series of concentrations in liquid medium.
Compound `O=C(O)c1cccc(-n2c(/C=C/c3ccsc3)nc3ccccc3c2=O)c1` returned an MIC of 32 µg/mL (≈ 85.5 µM).
`O=c1c2ccccc2nc(NCc2ccc(F)cc2)n1-c1cccc([N+](=O)[O-])c1` showed an MIC of more than 128 µg/mL.
Then `N#Cc1ccc(COc2nc3ccccc3c(=O)n2-c2cccc(C(=O)O)c2)cc1`, with more than 128 µg/mL; and `Nc1cccc(-n2c(N3CCCCC3)nc3ccccc3c2=O)c1`, with more than 128 µg/mL; and `O=C(O)c1cccc(-n2c(/C=C/c3nccs3)nc3ccccc3c2=O)c1`, with more than 128 µg/mL.
For the compound `N#Cc1ccc(/C=C/c2nc3ccccc3c(=O)n2-c2cc(C(=O)O)ccn2)cc1`, the minimal inhibitory concentration (MIC) is more than 128 µg/mL.
In the case of `N#Cc1ccc(/C=C/c2nc3ccccc3c(=O)n2-c2ccc(F)c(C(=O)O)c2)cc1` it was 16 µg/mL (≈ 38.9 µM); in that of `O=c1c2ccccc2nc(N2CCCCC2)n1-c1cccc([N+](=O)[O-])c1`, more than 128 µg/mL.
As to `CS(=O)(=O)Nc1cccc(-n2c(/C=C/c3ccc(C#N)cc3)nc3ccccc3c2=O)c1`, the MIC turned out to be 0.015 µg/mL (≈ 0.0339 µM).
Consider `O=C(O)c1cccc(-n2c(/C=C/c3cccs3)nc3ccccc3c2=O)c1`, for which the MIC came to 8 µg/mL (≈ 21.4 µM).
Then `O=C(O)c1cccc(-n2c(/C=C/c3cc[n+]([O-])cc3)nc3ccccc3c2=O)c1`, with more than 128 µg/mL; and `O=C(O)c1cccc(-n2c(/C=C/c3ccc[nH]c3=O)nc3ccccc3c2=O)c1`, with more than 128 µg/mL.
In turn, `COC(=O)c1cccc(-n2c(NCc3ccc(F)cc3)nc3ccccc3c2=O)c1` returned an MIC of more than 128 µg/mL.
In the case of `N#Cc1ccc(/C=C/c2nc3ccccc3c(=O)n2-c2cccc(C(=O)O)c2O)cc1` it was more than 128 µg/mL; in that of `O=C(O)c1cccc(-n2c(/C=C/c3cccnc3)nc3ccccc3c2=O)c1`, more than 128 µg/mL; in that of `N#Cc1ccc(/C=C/c2nc3ccccc3c(=O)n2-c2cccc(C(=O)O)c2)cn1`, 64 µg/mL (≈ 162 µM).
`N#Cc1ccc(/C=C/c2nc3ccccc3c(=O)n2-c2cccc(NC(=O)CN3CCOCC3)c2)cc1` came in with an MIC of 32 µg/mL (≈ 65.1 µM). This MIC lies about 2-fold lower than the previous one.
With `N#Cc1ccc(/C=C/c2nc3ccccc3c(=O)n2-c2cccc(N)c2)cc1`, inhibition of growth (MIC) required 0.5 µg/mL (≈ 1.37 µM).
`N#Cc1ccc(/C=C/c2nc3ccccc3c(=O)n2-c2cc(C(=O)O)ccc2C(F)(F)F)cc1`: the MIC is more than 128 µg/mL.
In turn, `N#Cc1ccc(/C=C/c2nc3ccccc3c(=O)n2-c2ccccc2C(=O)O)cc1` came in with a minimum inhibitory concentration (MIC) of 32 µg/mL (≈ 81.3 µM).
In the case of `N#Cc1ccc(/C=C/c2nc3ccccc3c(=O)n2-c2cccc(NC(=O)NCCc3cnc[nH]3)c2)cc1` it was 16 µg/mL (≈ 31.9 µM).
In the case of `N#Cc1ccc(/C=C/c2nc3ccccc3c(=O)n2-c2cc(C(=O)O)ccc2O)cc1` it was more than 128 µg/mL; in that of `N#Cc1ccc(/C=C/c2nc3ccccc3c(=O)n2-c2cccc(N=[N+]=[N-])c2)cc1`, 16 µg/mL (≈ 41 µM).
Compound `N#Cc1ccc(/C=C/c2nc3ccccc3c(=O)n2-c2cc(F)cc(C(=O)O)c2)cc1` came in with an MIC of more than 128 µg/mL.
Then `N#Cc1ccc(/C=C/c2nc3ccccc3c(=O)n2-c2ccc(F)c(C(=O)O)c2F)cc1`, with 64 µg/mL (≈ 149 µM); and `Nc1cccc(-n2c(N3CCN(c4ccc(Cl)cc4)CC3)nc3ccccc3c2=O)c1`, with more than 128 µg/mL; and `N#Cc1ccc(/C=C/c2nc3ccccc3c(=O)n2-c2cccc(CN3C(=O)c4ccccc4C3=O)c2)cc1`, with more than 128 µg/mL.
Take `N#Cc1ccc(/C=C/c2nc3ccccc3c(=O)n2-c2ccc3nc[nH]c3c2)cc1`: the MIC is more than 128 µg/mL.
In the case of `O=C(O)c1cccc(-n2c(/C=C/c3ccc(=O)[nH]c3)nc3ccccc3c2=O)c1` it was more than 128 µg/mL; in that of `N#Cc1ccc(/C=C/c2nc3ccccc3c(=O)n2-c2cccc(CN)c2)cc1`, 32 µg/mL (≈ 84.6 µM).
Compound `N#Cc1ccc(CNc2nc3ccccc3c(=O)n2-c2cccc([N+](=O)[O-])c2)cc1` yielded a minimal inhibitory concentration (MIC) of more than 128 µg/mL.
`N#Cc1ccc(/C=C/c2nc3ccccc3c(=O)n2-c2cccc(C#N)c2)cc1` came in with an MIC of more than 128 µg/mL.
On to `N#Cc1ccc(/C=C/c2nc3ccccc3c(=O)n2-c2ccc(N)cc2)cc1`, for which the MIC is more than 128 µg/mL.
In the case of `N#Cc1ccc(/C=C/c2nc3ccccc3c(=O)n2-c2ccc3[nH]c(=S)[nH]c3c2)cc1`, the MIC is more than 128 µg/mL.
`N#Cc1ccc(/C=C/c2nc3ccccc3c(=O)n2-c2ccccc2[N+](=O)[O-])cc1` displayed an MIC of more than 128 µg/mL.
